Measured values: ChEMBL document CHEMBL4196177, “Synthesis, Evaluation, and Structure-Activity Relationship Study of Lanosterol Derivatives To Reverse Mutant-Crystallin-Induced Protein Aggregation” (J Med Chem, 2018)
Activity calls are given as the source filed them. No cut-off for these calls is given here.

Tests used:
Assay type in all cases: cell-based
[1] = test system: T1, Beta-crystallin B2 (Homo sapiens), P43320 [V187E]; experiment: Inhibition of beta-crystallin B2 V187E mutant (unknown origin)-induced intracellular protein aggregation expressed in human HLE-B3 cells at 4 uM incubated for 6 to 8 hrs by fluorescence microscopy relative to untreated control
T1 sequence (whole entry): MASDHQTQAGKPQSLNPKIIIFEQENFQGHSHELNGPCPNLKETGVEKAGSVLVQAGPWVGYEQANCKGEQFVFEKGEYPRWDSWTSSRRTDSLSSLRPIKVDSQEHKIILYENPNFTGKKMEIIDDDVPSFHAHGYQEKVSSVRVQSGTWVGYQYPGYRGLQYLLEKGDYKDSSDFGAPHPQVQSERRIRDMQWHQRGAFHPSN

[2] = test system: T2, Alpha-crystallin B chain (Homo sapiens), P02511 [R120G]; experiment: Inhibition of alpha-crystallin B R120G mutant (unknown origin)-induced intracellular protein aggregation expressed in human HeLa cells at 4 uM incubated for 6 to 8 hrs by fluorescence microscopy relative to untreated control
T2 sequence (whole entry): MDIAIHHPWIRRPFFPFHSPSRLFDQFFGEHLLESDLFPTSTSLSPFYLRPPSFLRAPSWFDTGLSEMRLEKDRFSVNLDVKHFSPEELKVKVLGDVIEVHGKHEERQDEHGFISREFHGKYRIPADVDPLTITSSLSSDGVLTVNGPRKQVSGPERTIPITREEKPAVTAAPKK
Outline: (§1)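 Cells were transfected with mutant crystallin constructs using Lipofectamine 2000 and cultured for 16 h until the overexpressed mutants formed aggregates. Compounds were then added to the culture medium and incubated for 6~8 h. Aggregate dissolution was scored by fluorescence microscopy. For αB R120G, % inhibition at 0.4 and 4 µM was calculated against DMSO-treated cells; values are mean ± error.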

[3] = test system: T2, Alpha-crystallin B chain (Homo sapiens), P02511 [R120G]; experiment: Inhibition of alpha-crystallin B R120G mutant (unknown origin)-induced intracellular protein aggregation expressed in human HeLa cells at 0.4 uM incubated for 6 to 8 hrs by fluorescence microscopy relative to untreated control; outline: as §1
[4] = test system: T2, Alpha-crystallin B chain (Homo sapiens), P02511 [R120G]; experiment: Inhibition of alpha-crystallin B R120G mutant (unknown origin)-induced intracellular protein aggregation expressed in human HLE-B3 cells at 4 uM incubated for 6 to 8 hrs by fluorescence microscopy relative to untreated control; outline: as §1
[5] = test system: T2, Alpha-crystallin B chain (Homo sapiens), P02511 [R120G]; experiment: Inhibition of alpha-crystallin B R120G mutant (unknown origin)-induced intracellular protein aggregation expressed in human HLE-B3 cells at 0.4 uM incubated for 6 to 8 hrs by fluorescence microscopy relative to untreated control; outline: as §1
[6] = test system: T1, Beta-crystallin B2 (Homo sapiens), P43320 [V187E]; experiment: Inhibition of beta-crystallin B2 V187E mutant (unknown origin)-induced intracellular protein aggregation expressed in human HeLa cells at 4 uM incubated for 6 to 8 hrs by fluorescence microscopy relative to untreated control
[7] = test system: T1, Beta-crystallin B2 (Homo sapiens), P43320 [V187E]; experiment: Inhibition of beta-crystallin B2 V187E mutant (unknown origin)-induced intracellular protein aggregation expressed in human HeLa cells at 0.4 uM incubated for 6 to 8 hrs by fluorescence microscopy relative to untreated control
[8] = test system: T1, Beta-crystallin B2 (Homo sapiens), P43320 [V187E]; experiment: Inhibition of beta-crystallin B2 V187E mutant (unknown origin)-induced intracellular protein aggregation expressed in human HLE-B3 cells at 0.4 uM incubated for 6 to 8 hrs by fluorescence microscopy relative to untreated control
[9] = test system: T3, Gamma-crystallin C (Homo sapiens), P07315 [G129C]; experiment: Inhibition of gamma-crystallin C G129C mutant (unknown origin)-induced intracellular protein aggregation expressed in human HeLa cells at 4 uM incubated for 6 to 8 hrs by fluorescence microscopy relative to untreated control
T3 sequence (whole entry): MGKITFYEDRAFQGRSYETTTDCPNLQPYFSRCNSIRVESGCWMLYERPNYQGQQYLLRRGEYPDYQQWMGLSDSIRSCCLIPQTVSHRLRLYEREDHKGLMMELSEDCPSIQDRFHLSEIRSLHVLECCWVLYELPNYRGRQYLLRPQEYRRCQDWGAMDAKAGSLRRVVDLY

[10] = test system: T3, Gamma-crystallin C (Homo sapiens), P07315 [G129C]; experiment: Inhibition of gamma-crystallin C G129C mutant (unknown origin)-induced intracellular protein aggregation expressed in human HeLa cells at 0.4 uM incubated for 6 to 8 hrs by fluorescence microscopy relative to untreated control
[11] = test system: T3, Gamma-crystallin C (Homo sapiens), P07315 [G129C]; experiment: Inhibition of gamma-crystallin C G129C mutant (unknown origin)-induced intracellular protein aggregation expressed in human HLE-B3 cells at 4 uM incubated for 6 to 8 hrs by fluorescence microscopy relative to untreated control
[12] = test system: T3, Gamma-crystallin C (Homo sapiens), P07315 [G129C]; experiment: Inhibition of gamma-crystallin C G129C mutant (unknown origin)-induced intracellular protein aggregation expressed in human HLE-B3 cells at 0.4 uM incubated for 6 to 8 hrs by fluorescence microscopy relative to untreated control
[13] = test system: T4, Gamma-crystallin D (Homo sapiens), P07320 [W43R]; experiment: Inhibition of gamma-crystallin D W43R mutant (unknown origin)-induced intracellular protein aggregation expressed in human HeLa cells at 4 uM incubated for 6 to 8 hrs by fluorescence microscopy relative to untreated control
T4 sequence (whole entry): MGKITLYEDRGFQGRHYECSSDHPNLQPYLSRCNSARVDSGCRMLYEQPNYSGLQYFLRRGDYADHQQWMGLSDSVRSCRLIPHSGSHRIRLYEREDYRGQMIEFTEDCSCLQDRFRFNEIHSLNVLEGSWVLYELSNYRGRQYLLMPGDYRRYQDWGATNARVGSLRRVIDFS

[14] = test system: T4, Gamma-crystallin D (Homo sapiens), P07320 [W43R]; experiment: Inhibition of gamma-crystallin D W43R mutant (unknown origin)-induced intracellular protein aggregation expressed in human HeLa cells at 0.4 uM incubated for 6 to 8 hrs by fluorescence microscopy relative to untreated control
[15] = test system: T4, Gamma-crystallin D (Homo sapiens), P07320 [W43R]; experiment: Inhibition of gamma-crystallin D W43R mutant (unknown origin)-induced intracellular protein aggregation expressed in human HLE-B3 cells at 4 uM incubated for 6 to 8 hrs by fluorescence microscopy relative to untreated control
[16] = test system: T4, Gamma-crystallin D (Homo sapiens), P07320 [W43R]; experiment: Inhibition of gamma-crystallin D W43R mutant (unknown origin)-induced intracellular protein aggregation expressed in human HLE-B3 cells at […] incubated for 6 to 8 hrs by fluorescence microscopy relative to untreated control
[17] = test system: T5, Alpha-crystallin A chain (Homo sapiens), P02489 [Y118D]; experiment: Inhibition of alpha-crystallin A Y118D mutant (unknown origin)-induced intracellular protein aggregation expressed in human HeLa cells at 4 uM incubated for 6 to 8 hrs by fluorescence microscopy relative to untreated control
T5 sequence (whole entry): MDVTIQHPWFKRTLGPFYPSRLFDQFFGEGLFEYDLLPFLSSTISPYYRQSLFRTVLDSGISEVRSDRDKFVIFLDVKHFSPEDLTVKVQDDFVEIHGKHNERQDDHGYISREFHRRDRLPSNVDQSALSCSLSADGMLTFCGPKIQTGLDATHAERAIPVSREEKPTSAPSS

[18] = test system: T5, Alpha-crystallin A chain (Homo sapiens), P02489 [Y118D]; experiment: Inhibition of alpha-crystallin A Y118D mutant (unknown origin)-induced intracellular protein aggregation expressed in human HeLa cells at 0.4 uM incubated for 6 to 8 hrs by fluorescence microscopy relative to untreated control
[19] = test system: T5, Alpha-crystallin A chain (Homo sapiens), P02489 [Y118D]; experiment: Inhibition of alpha-crystallin A Y118D mutant (unknown origin)-induced intracellular protein aggregation expressed in human HLE-B3 cells at 4 uM incubated for 6 to 8 hrs by fluorescence microscopy relative to untreated control
[20] = test system: T5, Alpha-crystallin A chain (Homo sapiens), P02489 [Y118D]; experiment: Inhibition of alpha-crystallin A Y118D mutant (unknown origin)-induced intracellular protein aggregation expressed in human HLE-B3 cells at 0.4 uM incubated for 6 to 8 hrs by fluorescence microscopy relative to untreated control

| Compound | inhibition [1] | inhibition [2] | inhibition [3] | inhibition [4] | inhibition [5] | inhibition [6] | inhibition [7] | inhibition [8] | inhibition [9] | inhibition [10] | inhibition [11] | inhibition [12] | inhibition [13] | inhibition [14] | inhibition [15] | inhibition [16] | inhibition [17] | inhibition [18] | inhibition [19] | inhibition [20] |
| --- | --- | --- | --- | --- | --- | --- | --- | --- | --- | --- | --- | --- | --- | --- | --- | --- | --- | --- | --- | --- |
| C[C@H](CCCC(C)(C)O)[C@H]1CC[C@@]2(C)[C@@]34CC[C@H]5C(C)(C)/C(=N/O)CC[C@]5(C)[C@]3(CC[C@]12C)O4 | inactive | inactive | inactive | inactive | inactive | inactive | inactive | inactive | inactive | inactive | inactive | inactive | inactive | inactive | inactive | inactive | inactive | inactive | inactive | inactive |
| C[C@H](CCCC(C)(C)O)[C@H]1CC[C@@]2(C)C3=CC[C@H]4C(C)(C)[C@@H](O)CC[C@]4(C)C3=CC[C@]12C | Active | Active | Active | Active | Active | Active | Active | Active | Active | Active | Active | Active | Active | Active | Active | Active | Active | Active | Active | Active |
| C[C@H](CCCC(C)(C)O)[C@H]1CC[C@@]2(C)C3=C(CC[C@]12C)[C@@]1(C)CC[C@H](O)C(C)(C)[C@@H]1CC3 | Active | Active | Active | Active | Active | Active | Active | Active | Active | Active | Active | Active | Active | Active | Active | Active | Active | Active | Active | Active |

Next, values leading:

| inhibition [1] | inhibition [2] | inhibition [3] | inhibition [4] | inhibition [5] | inhibition [6] | inhibition [7] | inhibition [8] | inhibition [9] | inhibition [10] | inhibition [11] | inhibition [12] | inhibition [13] | inhibition [14] | inhibition [15] | inhibition [16] | inhibition [17] | inhibition [18] | inhibition [19] | inhibition [20] | Compound |
| --- | --- | --- | --- | --- | --- | --- | --- | --- | --- | --- | --- | --- | --- | --- | --- | --- | --- | --- | --- | --- |
| Active | Active | Active | Active | Active | Active | Active | Active | Active | Active | Active | Active | Active | Active | Active | Active | Active | Active | Active | Active | C[C@H](CCCC(C)(C)O)[C@H]1CC[C@@]2(C)C3=C(CC[C@]12C)[C@@]1(C)CCC(=O)C(C)(C)[C@@H]1CC3 |
| Active | Active | Active | Active | Active | Active | Active | Active | Active | Active | Active | Active | Active | Active | Active | Active | Active | Active | Active | Active | C[C@H](CCCC(C)(C)O)[C@H]1CC[C@@]2(C)C3=C(CC[C@]12C)[C@@]1(C)C[C@@H](F)[C@H](O)C(C)(C)[C@@H]1CC3 |
| Active | Active | Active | Active | Active | Active | Active | Active | Active | Active | Active | Active | Active | Active | Active | Active | Active | Active | Active | Active | C[C@H](CCCC(C)(C)O)[C@H]1CC[C@@]2(C)C3=C(CC[C@]12C)[C@@]1(C)C[C@@H](F)[C@@H](O)C(C)(C)[C@@H]1CC3 |
